Test results taken from ChEMBL document CHEMBL3259539, “A fragment-based method to discover irreversible covalent inhibitors of cysteine proteases” (J Med Chem, 2014).
Calls of active or inactive are those of the source. No cut-off for these calls is given here.

Key:
Papain (Carica papaya) [1] = target: T1, Papain (Carica papaya) (UniProt P00784); assay: Ratio of Kinact to Ki for papain by second-order papain inhibition plot
T1 sequence (whole entry): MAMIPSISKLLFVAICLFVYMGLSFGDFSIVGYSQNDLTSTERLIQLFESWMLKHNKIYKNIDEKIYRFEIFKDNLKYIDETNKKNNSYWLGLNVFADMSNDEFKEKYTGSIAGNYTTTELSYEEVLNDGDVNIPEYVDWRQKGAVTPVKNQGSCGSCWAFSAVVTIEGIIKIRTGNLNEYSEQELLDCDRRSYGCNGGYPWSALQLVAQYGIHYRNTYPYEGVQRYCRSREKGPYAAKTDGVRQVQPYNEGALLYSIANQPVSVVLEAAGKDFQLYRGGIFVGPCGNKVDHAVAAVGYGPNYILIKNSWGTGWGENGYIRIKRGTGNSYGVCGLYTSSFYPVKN
Summary of the method: (§1)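 Papain preactivated with 1 mM DTT for 30 min, then 3.84 μM preincubated up to 1 h with varying inhibitor in 50 mM Na3PO4/2 mM EDTA pH 6.2:acetonitrile (4:1). Aliquots taken every 10 min into 400 μM Cbz-Gly-ONp; p-nitrophenol absorbance followed, in duplicate. kobs from ln(% activity) vs time slopes; kinact/KI from kobs vs [I] slope (Kitz–Wilson).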

Papain (Carica papaya) [2] = target: T1, Papain (Carica papaya); assay: Irreversible inhibition of papain after 1 hr incubation at 100 uM by ESI-MS analysis
Summary of the method: (§2)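 Enzyme at 10 μM (papain; recombinant GST-HRV3C protease; recombinant USP08) in 50 mM HEPES, 150 mM NaCl, 0.1 mM EDTA, pH 7.5, with a 10-fragment mixture at 100 μM each (final) and 1% DMSO. Incubated at 23 °C, 1 h for papain and HRV3C, 4 h for USP08. Gel-filtered, then intact-protein LC/ESI-MS with maximum-entropy deconvolution.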

[3] = target: T2, Ubiquitin carboxyl-terminal hydrolase 8 (Homo sapiens) (UniProt P40818); assay: Binding affinity to deubiquitinase USP08 (unknown origin) assessed as labeling after 4 hrs incubation; summary of the method: as §2
T2 sequence (whole entry): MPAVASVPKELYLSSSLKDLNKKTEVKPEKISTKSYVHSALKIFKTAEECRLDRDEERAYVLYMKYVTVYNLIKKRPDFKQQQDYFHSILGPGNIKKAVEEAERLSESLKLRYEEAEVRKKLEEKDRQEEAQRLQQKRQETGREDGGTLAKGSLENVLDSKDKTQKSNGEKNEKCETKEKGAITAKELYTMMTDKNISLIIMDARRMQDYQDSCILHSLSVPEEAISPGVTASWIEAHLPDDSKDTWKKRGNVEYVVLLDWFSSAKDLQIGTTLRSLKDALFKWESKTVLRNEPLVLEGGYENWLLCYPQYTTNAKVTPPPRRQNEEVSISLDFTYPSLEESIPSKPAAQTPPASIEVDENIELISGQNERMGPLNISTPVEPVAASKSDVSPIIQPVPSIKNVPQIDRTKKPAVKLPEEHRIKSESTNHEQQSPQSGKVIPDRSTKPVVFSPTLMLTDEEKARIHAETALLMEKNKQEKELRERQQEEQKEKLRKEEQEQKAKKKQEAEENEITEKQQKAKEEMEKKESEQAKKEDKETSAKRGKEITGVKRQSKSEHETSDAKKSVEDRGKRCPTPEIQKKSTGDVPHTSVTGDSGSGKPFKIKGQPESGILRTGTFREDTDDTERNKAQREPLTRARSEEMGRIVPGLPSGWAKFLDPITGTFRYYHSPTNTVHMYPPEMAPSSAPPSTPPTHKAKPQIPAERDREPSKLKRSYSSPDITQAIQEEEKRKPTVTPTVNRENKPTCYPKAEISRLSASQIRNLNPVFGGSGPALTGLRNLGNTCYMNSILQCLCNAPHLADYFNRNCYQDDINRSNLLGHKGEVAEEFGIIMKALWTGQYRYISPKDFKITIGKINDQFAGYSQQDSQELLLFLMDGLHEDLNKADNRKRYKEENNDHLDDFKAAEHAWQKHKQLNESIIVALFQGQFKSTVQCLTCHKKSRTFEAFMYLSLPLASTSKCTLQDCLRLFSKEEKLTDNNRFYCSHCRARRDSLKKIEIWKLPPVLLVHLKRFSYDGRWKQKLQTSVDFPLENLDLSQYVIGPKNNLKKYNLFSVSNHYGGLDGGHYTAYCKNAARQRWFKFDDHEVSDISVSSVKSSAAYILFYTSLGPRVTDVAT

Papain (Carica papaya) [4] = target: T1, Papain (Carica papaya); assay: Irreversible inhibition of papain after 1 hr incubation at 100 uM by ESI-MS analysis in presence of 10 mM glutathione
Papain (Carica papaya) [5] = target: T1, Papain (Carica papaya); assay: Irreversible inhibition of papain assessed as covalent adducts after 16 to 64 hrs incubation at 100 uM by MS analysis
Papain (Carica papaya) [6] = target: T1, Papain (Carica papaya); assay: Irreversible inhibition of papain assessed as binding affinity cysteine after 1 hr incubation at 1 mM by ESI-MS analysis
Papain (Carica papaya) [7] = target: T1, Papain (Carica papaya); assay: Inhibition of papain by first-order papain inhibition plot; summary of the method: as §1
Papain (Carica papaya) [8] = target: T1, Papain (Carica papaya); assay: Irreversible inhibition of papain assessed as binding affinity cysteine after 1 hr incubation at 100 uM by ESI-MS analysis
[9] = target: T3, Human rhinovirus A protease (Human rhinovirus sp.) (UniProt Q4U254); assay: Binding affinity to GST-tagged human rhinovirus 3C protease assessed as labeling after 1 hr; summary of the method: as §2
T3 sequence (whole entry): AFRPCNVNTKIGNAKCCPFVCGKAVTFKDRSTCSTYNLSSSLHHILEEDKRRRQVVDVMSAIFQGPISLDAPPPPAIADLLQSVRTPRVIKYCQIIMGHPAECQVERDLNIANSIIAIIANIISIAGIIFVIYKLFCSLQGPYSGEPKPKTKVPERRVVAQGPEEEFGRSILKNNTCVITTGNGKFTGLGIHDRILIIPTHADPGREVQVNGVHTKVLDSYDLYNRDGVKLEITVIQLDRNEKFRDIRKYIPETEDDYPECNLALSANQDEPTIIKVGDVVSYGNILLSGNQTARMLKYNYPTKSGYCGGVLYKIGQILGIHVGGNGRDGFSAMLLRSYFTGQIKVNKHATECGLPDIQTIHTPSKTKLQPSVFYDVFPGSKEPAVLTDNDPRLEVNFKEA

## COC(=O)/C=C/CNC(=O)[C@H](CNC(C)=O)Cc1ccccc1
Papain (Carica papaya) [1]
  Ratio: 0.386

## COC(=O)/C=C/CNC(=O)c1ccc(C2CCCO2)s1 (configuration not stated)
Papain (Carica papaya) [1]
  Ratio: 0.037

## COC(=O)/C=C/CNC(=O)c1cc(-c2ccc(C)cc2)no1
Papain (Carica papaya) [2]
  inhibition: Active
[3]
  Activity: inactive
Papain (Carica papaya) [1]
  Ratio: 1.23
Papain (Carica papaya) [4]
  inhibition: Active
Papain (Carica papaya) [5]
  inhibition: Active
Papain (Carica papaya) [6]
  inhibition: Active
Papain (Carica papaya) [7]
  inhibition: Active
Papain (Carica papaya) [8]
  inhibition: Active

## COC(=O)/C=C/CNC(=O)c1cc2cc(Cl)cc(OC)c2o1
[9]
  Activity: 20%

## COC(=O)/C=C/CNC(=O)c1sc(-c2ccccc2F)nc1C
Papain (Carica papaya) [2]
  inhibition: Active
[3]
  Activity: 30%
Papain (Carica papaya) [1]
  Ratio: 0.409
Papain (Carica papaya) [4]
  inhibition: Active
Papain (Carica papaya) [5]
  inhibition: Active
Papain (Carica papaya) [6]
  inhibition: Active
Papain (Carica papaya) [7]
  inhibition: Active
Papain (Carica papaya) [8]
  inhibition: Active

## COC(=O)/C=C/CNC(=O)C1CCN(C(=O)CC(C)C)CC1
Papain (Carica papaya) [2]
  inhibition: Active
[3]
  Activity: inactive
Papain (Carica papaya) [1]
  Ratio: 0.461
Papain (Carica papaya) [4]
  inhibition: Active
Papain (Carica papaya) [5]
  inhibition: Active
Papain (Carica papaya) [6]
  inhibition: Active
Papain (Carica papaya) [7]
  inhibition: Active
Papain (Carica papaya) [8]
  inhibition: Active

## COC(=O)/C=C/CNC(=O)c1csc(-c2cccs2)n1
[9]
  Activity: 35%

## COC(=O)/C=C/CNC(=O)[C@@H](CNC(C)=O)Cc1ccccc1
Papain (Carica papaya) [1]
  Ratio: 6.58

## COC(=O)/C=C/CNC(=O)[C@@H](CNC(C)=O)CC(C)C
Papain (Carica papaya) [1]
  Ratio: 1.1

## COC(=O)/C=C/CNC(=O)c1ccc2ccccc2n1
[9]
  Activity: 20%

## COC(=O)/C=C/CNC(=O)c1ccccc1NC(=O)Nc1ccc(Cl)cc1
[3]
  Activity: 30%
